# Hits are enriched below; roughly 1.9% of the tested compounds scored in any of these assays.
# Hck-Nef inh: inhibitors of Nef-activated human Hck kinase, primary screen, biochemical, Z-Lyte FRET, 384-well, Hck-YEEI | Recombinant Hck-YEEI plus Nef, Z-Lyte FRET kinase assay | inhibition, % at 20 µM | 220,000 tested, 0.68% active;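 active means Hck-Nef kinase inhibition above about 50%, limit read from the data; inactive means inhibition below that limit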
# Target sequence (P08631 whole entry, looked up): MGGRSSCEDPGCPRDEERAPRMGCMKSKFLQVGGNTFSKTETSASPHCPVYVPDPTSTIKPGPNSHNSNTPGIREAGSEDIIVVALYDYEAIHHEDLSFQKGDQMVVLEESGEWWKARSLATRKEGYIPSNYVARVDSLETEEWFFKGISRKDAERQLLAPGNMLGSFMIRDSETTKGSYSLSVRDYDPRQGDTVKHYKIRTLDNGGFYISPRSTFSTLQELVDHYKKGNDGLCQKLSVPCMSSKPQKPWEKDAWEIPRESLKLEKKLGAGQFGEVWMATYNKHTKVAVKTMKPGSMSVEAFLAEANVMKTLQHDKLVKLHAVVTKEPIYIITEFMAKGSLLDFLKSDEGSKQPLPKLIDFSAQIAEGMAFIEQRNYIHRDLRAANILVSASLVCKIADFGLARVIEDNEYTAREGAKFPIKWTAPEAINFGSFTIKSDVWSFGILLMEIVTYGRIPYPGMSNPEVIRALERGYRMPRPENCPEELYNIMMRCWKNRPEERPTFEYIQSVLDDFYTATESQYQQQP
# RanGTP-Imp inh: inhibitors of RanGTP-importin-beta interaction, primary screen, biochemical, FRET, CFP-Ran, YFP-importin-beta, homogeneous. 300,000 tested, 1.1% active. inhibition, % (concentration not given with the values). AID 2216, 2009. Ran GTPase (GTP-bound) - importin-beta complex. cell-free CFP-Ran/YFP-importin-beta FRET ratio;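 active means more than half of the replicate wells show a fall in the fluorescence ratio signal beyond about 16%, limit read from the data, passing the limit was not always enough; inconclusive means exactly half of the replicate wells pass the set limit; inactive means fewer than half of replicates pass the limit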
# Runt-CBFb FRET: inhibitors of RUNX1 Runt–CBFb binding, primary screen, biochemical, FRET, Cerulean-Runt, Venus-CBFb, uHTS; Runt-related transcription factor 1 (Homo sapiens) + Core-binding factor subunit beta …; Cerulean-Runt/Venus-CBFb FRET ratio 530/480, 1 h; inhibition, % at 20 µM; 220,000 tested, 0.46% active;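 active means inhibition over about 50% at 20 µM in the single-dose screen, limit read from the data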
#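 Reagent – Venus-CBFb binding partner, 100 nM · Assay system – Cerulean-tagged RUNX1 Runt domain (FRET donor) fusion protein · Input – 100 nM per protein · Incubation – two 1 h room-temperature incubations shielded from light · Measured by – FRET fluorescence · Medium – Tris buffer pH 7.5 with salts and BSA · Benchmarks – unlabeled CBFb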
# Runt-SMMHC FRET: inhibitors of RUNX1 Runt–CBFb-SMMHC binding, primary screen, biochemical, FRET, Cerulean-Runt, Venus-CBFb-SMMHC, uHTS; Runt-related transcription factor 1 (Homo sapiens) + Core-binding factor subunit beta …; inhibition, % at 20 µM; 220,000 tested, 0.74% active; Cerulean-Runt/Venus-CBFb-SMMHC FRET ratio 530/480, 1 h;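 active means mean inhibition across duplicate retests at 20 µM reaching about 50%, limit read from the data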;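 further: inhibitors lower the FRET ratio by blocking Runt binding to CBFb-SMMHC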
# Hits are given with their value; n = inactive; u = inconclusive; x = no result shown.
SMILES,Hck-Nef inh,RanGTP-Imp inh,Runt-CBFb FRET,Runt-SMMHC FRET
COc1ccc2o/c(=N\O)c(C(=O)Nc3ccc(C)cc3)cc2c1,n,n,n,62.6
CCOC(=O)c1cc2c(=O)n3ccccc3nc2n(C(C)C)c1=NC(=O)c1c(-c2c(F)cccc2Cl)noc1C,n,90,101,63
CC(C)Cn1c(SCC(=O)N2CC(=O)Nc3ccccc32)nc2ccccc21,n,n,n,n
Cc1cc(C)c2cc(CN(CCO)Cc3nnnn3Cc3ccc(F)cc3)c(=O)[nH]c2c1,n,n,n,n
O=C(CNC(=S)N(Cc1ccccc1)Cc1cccnc1)NCCN1CCOCC1,n,n,n,n
Nc1nnnn1/N=C/c1ccc(O)cc1,n,n,n,n
CCn1c(=O)cc(SCC(=O)Nc2ccc(Cl)cc2)c2ccccc21,n,63.5,n,n
COc1cc(OC)c(OC)cc1/C=N/Nc1ncnc2c1[nH]c1ccccc12,52.7,u,n,75.0
Cc1ccc(S(=O)(=O)c2c(N)n(CCC(C)C)c3nc4ccccc4nc23)cc1,n,n,n,n
COc1ccccc1N=c1oc2cc(O)ccc2cc1C(N)=O,140.3,179.0,n,n
CCOC(=O)c1c(C)nn(Cc2cccc(Cl)c2)c1N,n,n,70,n
c1ccc(CSc2ccc(-c3ccco3)nn2)cc1,n,n,n,n
CC1CN(CC(O)COCc2ccc3c(c2)OCO3)CC(C)O1 (stereo unspecified),n,n,n,n
COc1ccc(COc2ccc(S(=O)(=O)N3CCCC3)cc2C(N)=O)cc1F,x,n,x,x
COc1ccc2c(c1)c1nc3ccccc3nc1n2CCn1c(=O)oc2ccccc21,n,n,n,n
Clc1ccc2nc(N3CCNCC3)nc(-c3ccccc3)c2c1,n,n,n,89.0
CCn1ccnc1CNC(=O)C1CCC(=O)N(Cc2ccccc2F)C1 (stereo unspecified),x,n,x,x
CCc1cc(=O)oc2c(C)c(O)c(CN3CCCCC3)cc12,n,53.4,73.4,78.0
C=CCOc1ccc(C(c2c(O)nc(SC)[nH]c2=O)c2c(O)nc(SC)[nH]c2=O)cc1,x,n,x,x
Cc1cccn2c(=O)c3cc(C(=O)NC4CCCC4)c(=N)n(CCc4ccccc4)c3nc12,x,178.6,x,x
COc1ccc(C(=O)NC(=S)Nc2ccc(CN3CCOCC3)cc2)cc1OC,n,u,n,n
c1ccc2c(NCCCN3CCOCC3)c3ccccc3nc2c1,n,x,98.7,91.5
Cc1cc(NCC2CCCO2)n2c(nc3ccccc32)c1C#N (stereo unspecified),95.4,n,n,n
Cc1ccc(/C=C2/NC(=O)N(Cc3ccccc3)C2=O)o1,n,n,n,n
Cc1ccc(Cn2c(=N)c(C(=O)NCC3CCCO3)cc3c(=O)n4ccccc4nc32)cc1 (stereo unspecified),x,160.5,x,x
SMILES,Hck-Nef inh,RanGTP-Imp inh,Runt-CBFb FRET,Runt-SMMHC FRET
CCC(=O)Nc1c(S(=O)(=O)c2ccccc2)c2nc3ccccc3nc2n1C(C)c1ccccc1 (stereo unspecified),75.0,n,n,75.5
Cc1occc(=O)c1OC(=O)Nc1ccc(Cl)c(Cl)c1,n,x,n,n
CCc1cc2c(CN(C)Cc3ccccc3F)cc(=O)oc2cc1O,x,53.6,x,x
O=C(CNC(=O)Cn1ccc2ccccc2c1=O)NCCCN1CCN(c2cccc(Cl)c2)CC1,n,21,n,n
O=C(NCC(=O)N(c1cccc(F)c1)C(C(=O)NC1CCCC1)c1ccncc1)c1cccs1 (stereo unspecified),x,n,x,x
Cc1ccn(CCC(=O)O)n1,n,n,n,n
CC(NC(=O)c1c(O)c2ccccc2[nH]c1=O)c1ccccc1 (stereo unspecified),x,n,x,x
COc1ccc(C(=O)NNC2=CC(=O)CC(C)(C)C2)cc1OC,n,26,n,n
CC(=O)N1c2ccc(S(=O)(=O)N3CCC(C(=O)Nc4ncccc4C)CC3)cc2CC1C (stereo unspecified),x,n,x,x
CC1CCc2nc3ccc(S(=O)(=O)N4CCC(C(=O)NCc5ccccc5Cl)CC4)cc3c(C(=O)O)c2C1 (stereo unspecified),x,21.7,x,x
Cc1ccc(-c2ccc(/C=N/N=C3/NC(=O)C(CC(=O)O)S3)o2)c([N+](=O)[O-])c1 (stereo unspecified),n,n,n,n
Cc1cc(NC(=O)c2ccco2)ncc1NC(=O)CCc1ccccc1,n,n,n,n
Cc1c(O)ccc2c(CC(=O)N[C@@H](Cc3ccccc3)C(=O)O)cc(=O)oc12,x,68.0,x,x
COC(CNC(=O)c1ccc(Cn2c(=S)[nH]c3cc4c(cc3c2=O)OCO4)cc1)OC,n,125,n,n
COc1ccc(C(=O)NCCOc2ccccc2Cl)c(OC)c1OC,x,n,x,x
Cc1oc2cc(O)ccc2c(=O)c1-c1ccccc1,n,n,n,n
CCN1CCC2(CC1)C(C#N)=C(N)Oc1c2sc2nc(C)cc(C)c12,n,28,n,n
COc1ccc(CNC(=O)c2cc3c(=O)n4ccccc4nc3n(Cc3ccco3)c2=N)cc1,n,x,x,x
CCc1ccc(NC(=O)C(C)OC(=O)c2ccc(N3CCCC3)c([N+](=O)[O-])c2)cc1 (stereo unspecified),n,n,n,n
CC(=O)c1c(N2CCN(C)CC2)nc(=S)n(Cc2ccccc2)c1C,n,u,62.5,82.9
O=c1oc2ccccc2n1CCn1c2ccccc2c2nc3ccccc3nc21,n,28,n,n
CC(C)n1c(=N)c(C(=O)NCCc2ccccc2)cc2c(=O)n3ccccc3nc21,138,174,n,n
CC(=O)c1c(N2CCN(c3ccccn3)CC2)nc(=S)n(-c2ccccc2)c1C,n,57.0,93.1,98.8
Cc1cccc(NC(=O)CNC(=O)c2ccc3nc[nH]c3c2)c1C,x,n,x,x
CC1=NOC(=O)/C1=C\c1ccc(-c2ccc(Cl)c(C(=O)O)c2)o1,n,n,n,n
CN(C)Cc1c(O)c(Cl)cc2c3c(c(=O)oc12)CCCC3,137,43,88,59
Cc1ccc(C(=O)Oc2ccc3ccc(=O)oc3c2)cc1,x,n,x,x
COc1ccccc1OCCC(=O)OCC(=O)c1[nH]c(C)c(C(C)=O)c1C,n,n,n,n
N=c1c(C(=O)NCc2ccco2)cc2c(=O)n3ccccc3nc2n1CCc1ccccc1,n,130.4,n,n
CN(c1ccccc1)S(=O)(=O)c1cccc(NC(=O)C2CC(=O)N(Cc3ccccc3)C2)c1 (stereo unspecified),n,n,n,n

# Screening results deposited in PubChem by several laboratories.
